In ChEMBL document CHEMBL4334446, “Evaluating the effects of fluorine on biological properties and metabolic stability of some antitubulin 3-substituted 7-phenyl-pyrroloquinolinones” (Eur J Med Chem, 2019):
Activity calls are given as the source filed them. The rule behind the calls is not given here.

Experiments:
[1] = tested on: HeLa; assay: Induction of cell cycle arrest in human HeLa cells assessed as accumulation at M phase by measuring p-histone H3 level at 50 to 100 nM incubated for 24 hrs by PI staining based flow cytometric analysis; assay type: functional
[2] = Growth inhibition of human DND41 cells incubated for 72 hrs by MTT assay; assay type: functional; conditions: DND41, 72 h
Procedure, shortened: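 Leukemia lines were grown in RPMI-1640; the CEM^Vbl-100 medium also contained 100 ng/mL vinblastine. Cells were seeded at 8 × 10³ per well and left 18 h at 37 °C, 5% CO2. Medium was then replaced with fresh medium holding graded compound concentrations (DMSO stocks), in triplicate, for 72 h. Viability was read by MTT, and GI50 = concentration inhibiting proliferation 50%.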

[3] = tested on: MDA-MB-231; assay: Growth inhibition of human MDA-MB-231 cells incubated for 72 hrs by MTT assay; assay type: functional; conditions: MDA-MB-231, 72 h
[4] = tested on: A-375; assay: Growth inhibition of human A375 cells incubated for 72 hrs by MTT assay; assay type: functional; conditions: A-375, 72 h
[5] = tested on: A2058; assay: Growth inhibition of human A2058 cells incubated for 72 hrs by MTT assay; assay type: functional; conditions: A2058, 72 h
[6] = Growth inhibition of PHA-stimulated human PBL cells incubated for 72 hrs by MTT assay; assay type: cell-based; conditions: PHA-stimulated PBL cells (peripheral blood lymphocytes)
Procedure, shortened: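 PBL from healthy donors were isolated on a Lymphoprep gradient, held overnight in RPMI-1640 with 10% FBS, and the non-adherent cells resuspended at 5 × 10^5 cells/mL. Proliferating cultures got 2.5 µg/mL PHA; resting cultures got none. Compound was added at several concentrations for 72 h and viability read by MTT. GI50 reported as mean ± SEM of three experiments.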

[7] = tested on: A-375; assay: Induction of cell cycle arrest in human A375 cells assessed as accumulation of cells at G2/M phase at 50 to 100 nM incubated for 24 hrs by PI staining based flow cytometric analysis; assay type: functional
Procedure, shortened: (§1)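 A375 and A2058 melanoma cells were treated 24 h. Cells were fixed in ice-cold 70% ethanol, then given lysis buffer with RNase A and 0.1% Triton X-100 and stained with PI. Phase distribution came from flow cytometric DNA histograms. Mean ± SEM of two independent experiments.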

[8] = tested on: A2058; assay: Induction of cell cycle arrest in human A2058 cells assessed as accumulation of cells at G2/M phase at 50 to 100 nM incubated for 24 hrs by PI staining based flow cytometric analysis; assay type: functional; procedure, shortened: as §1
[9] = tested on: A2058; assay: Induction of cell cycle arrest in human A2058 cells assessed as reduction in cell population at S phase at 50 to 100 nM incubated for 24 hrs by PI staining based flow cytometric analysis; assay type: functional; procedure, shortened: as §1
[10] = tested on: A2058; assay: Induction of cell cycle arrest in human A2058 cells assessed as reduction in cell population at G1 phase at 50 to 100 nM incubated for 24 hrs by PI staining based flow cytometric analysis; assay type: functional; procedure, shortened: as §1
[11] = tested on: HeLa; assay: Cell cycle arrest in human HeLa cells assessed as proportion of mitotic cells at 50 nM incubated for 24 hrs by PI staining based flow cytometric assay (reference value: 1.5%); assay type: functional
[12] = tested on: HeLa; assay: Cell cycle arrest in human HeLa cells assessed as proportion of mitotic cells at 100 nM incubated for 24 hrs by PI staining based flow cytometry (reference value: 1.5%); assay type: functional
[13] = tested on: HeLa; assay: Increase in cyclin B1 protein expression level in human HeLa cells incubated for 24 to 48 hrs by western blot analysis; assay type: functional, cell-based
Procedure, shortened: (§2)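 HeLa cells were exposed for set times, including 24 and 48 h, then washed in cold PBS and lysed on ice for 30 min. Lysates were cleared at 15000 × g at 4 °C. 10 µg protein was run by SDS-PAGE and transferred to PVDF. Blots were probed 2 h at room temperature with primary antibodies, then peroxidase secondary antibodies, and detected by ECL. Membranes were reprobed for actin as loading control.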

[14] = tested on: HeLa; assay: Cell cycle arrest in human HeLa cells assessed as decrease in phosphorylated form of cdc2 kinase at 50 to 100 nM incubated for 48 hrs by western blot analysis; assay type: functional, cell-based; procedure, shortened: as §2
[15] = tested on: HeLa; assay: Induction of mitochondrial membrane depolarization in human HeLa cells at 10 to 100 nM measured at early apoptotic stage of cells by JC1 staining based flow cytometric analysis; assay type: functional, cell-based; conditions: TDE = time-dependent effect
Procedure, shortened: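 HeLa cells were treated 6, 12, 24 and 48 h with 10–100 nM. Cells were stained with JC-1, and the fraction with low mitochondrial potential was measured by flow cytometry. Mean ± SEM of three independent experiments.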

[16] = tested on: HeLa; assay: Induction of apoptosis in human HeLa cells assessed as decrease in Bcl2 protein expression at 10 to 100 nM incubated for 24 hrs by western blot analysis; assay type: functional, cell-based; procedure, shortened: as §2
[17] = tested on: HeLa; assay: Induction of apoptosis in human HeLa cells assessed as decrease in Mcl1 protein expression at 50 to 100 nM incubated upto 48 hrs by western blot analysis; assay type: functional, cell-based; conditions: 10 to 100 nM, in the assay text read “10 to 100 nM” for “50 to 100 nM”; procedure, shortened: as §2
[18] = tested on: HeLa; assay: Induction of apoptosis in human HeLa cells assessed as increase in H2AX expression at 50 to 100 nM incubated upto 48 hrs by western blot analysis; assay type: functional, cell-based; procedure, shortened: as §2
[19] = tested on: B16-BL6; assay: Antitumour activity against mouse B16-BL6 cells allografted in C57BL/6 mouse assessed as reduction in tumor mass at 7.5 mg/kg, ip administrated every other day relative to control; assay type: functional
Procedure, shortened: (§3)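 Male C57BL/6 mice (six weeks old) got 2.5×10^5 BL6-B16 murine melanoma cells s.c. in the dorsolateral flank, in PBS. Once tumors were measurable (about 100 mm³), mice were randomized and given drug i.p. every other day in 50 µL DMSO. Vehicle (DMSO) group served as control. Tumor volume = (D × d²)/2; tumor weight taken at end. 5 animals per group, mean ± SEM.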

[20] = tested on: B16-BL6; assay: Antitumour activity against mouse B16-BL6 cells allografted in C57BL/6 mouse assessed as reduction in tumor mass at 3 mg/kg, ip administrated every other day relative to control; assay type: functional; procedure, shortened: as §3
[21] = Selectivity ratio of GI50 for PHA-stimulated human PBL cells to GI50 for human DND41 cells incubated for 72 hrs by MTT assay
Procedure, shortened: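 Leukemia cells (CEM, DND-41, Jurkat) were grown in RPMI-1640 at 8×10³ cells/well and left 18 h. Donor PBL were gradient-separated, held overnight, and non-adherent cells set at 5×10^5 cells/mL with 2.5 µg/mL PHA. Both were exposed 72 h at 37 °C to graded compound concentrations, read by MTT. The ratio is PBL GI50 over leukemia GI50.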

[22] = Metabolic stability in human liver microsomes assessed as retention time of 7-phenyl-3H-pyrrolo[3,2-f]quinolin-9(6H)-one metabolite at 10 uM incubated for 60 mins in presence of NADPH by HPLC analysis; assay type: ADME, Microsome; conditions: 1 h
Procedure, shortened: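 Compound (10 µM) was incubated with pooled mixed-gender HLMs (0.5 mg protein/mL), 1 mM NADPH and 0.1 M KH2PO4 pH 7.4 for 60 min at 37 °C, aerobic. The reaction was started with microsomes and stopped with ice-cold acetonitrile; controls lacked NADPH. The supernatant went to C8 HPLC with fluorescence detection (ex 344, em 493 nm). Collected peaks were analyzed by ESI+ mass spectrometry.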

[23] = Metabolic stability in human liver microsomes at 10 uM incubated for 60 mins in presence of NADPH by ESI-MS analysis; assay type: ADME, Microsome; conditions: 1 h

With CCn1ccc2c3c(=O)cc(-c4ccccc4F)[nH]c3ccc21 the Activity [1] was “Active”, the GI50 [2] was 0.00026 µM and the GI50 [3] was 0.164 µM. For the same molecule, the GI50 [4] was 0.0155 µM, the GI50 [5] was 0.0048 µM and the GI50 at 72 h [6] was 15.2 µM. The Activity [7] was “Active”, the Activity [8] was “Active” and the Activity [9] was “Active”. For the same molecule, the Activity [10] was “Active”, the Activity [11] was 10% and the Activity [12] was 44%. For the same molecule, the Activity [13] was “Dose-dependent effect”, the inhibition [14] was “Active” and the Activity [15] was “Tde”. For the same molecule, the Activity [16] was “Active”, the Activity [17] was “Active” and the Activity [18] was “Active”. For the same molecule, the inhibition in vivo at 7.5 mg/kg [19] was 60%, the inhibition in vivo at 3 mg/kg [20] was 28.6% and the RatioGI50 [21] was 10000 - 30000.
In the case of CCn1ccc2c3c(=O)cc(-c4ccccc4)[nH]c3ccc21, the GI50 at 72 h [6] is reported as 7.6 µM, the Retention_time [22] is reported as 11.2 min and the Drug metabolism [23] is reported as “Metabolite_Detected”. The RatioGI50 [21] was 10000 - 30000.
